Measurements of several laboratories.
pIC50: −log10 of the molar value.

The pIC50 of `C=C(F)C(=O)N1CCN(c2nc(OC[C@@H]3CCCN3C)nc3c2CCN(c2cccc4cccc(Cl)c24)C3)C[C@@H]1CC#N` is reported as 5.70 (PC-9; cell growth or viability; ATP luminescence).
`COc1ccc(-c2cc(-c3ccc(Br)cc3)c3c(=O)n(C)c(=O)n(C)c3n2)cc1` has a pIC50 of 4.97 (HCT-116; cell growth or viability; MTT; 48 h).
For `O=C(CCO)NCc1ccccc1`, the pIC50 was 4.31 (DH82; PGE2 release; inhibitor; ELISA; 24 h; LPS-stimulated).
The pIC50 of `COc1cc2c3c(n(CCCn4ccnc4)c(=O)c2cc1OC)-c1nc2c(cc1C3=O)OCO2` is reported as 6.69 (Raji; cell growth or viability; MTS; 72 h).
For `COc1ccc(-c2cc(-c3cccc(Br)c3)c3c(=O)n(C)c(=O)n(C)c3n2)cc1`, the pIC50 was 5.10 (HCT-116; cell growth or viability; MTT; 48 h).
`CCCOc1nc(-c2cccc(O)c2)cc(-c2cc3ccccc3nc2N2CCOCC2)c1C#N` gave a pIC50 of 6.82 (NFS-60; cell growth or viability; MTT; 72 h).
The pIC50 of `NCCC(=O)NCc1ccccc1` is reported as 3.91 (DH82; PGE2 release; inhibitor; ELISA; 24 h; LPS-stimulated).
`CCCOc1nc(-c2cccc(O)c2)cc(-c2cc3cc(OC)ccc3nc2N2CCOCC2)c1C#N` has a pIC50 of 7.19 (NFS-60; cell growth or viability; MTT; 72 h).
`CN1Cc2c(N)cccc2C(=O)N1C1CCC(=O)NC1=O` (stereo not drawn) has a pIC50 of over 6.48 (NCI-H929; cell growth or viability; CCK-8; 96 h).
`NC(=O)c1ccncc1` has a pIC50 of under 3.70 (DH82; NO release; inhibitor; Griess; 24 h; LPS-stimulated).
`CCOc1nc(-c2cccc(O)c2)cc(-c2cc3ccccc3nc2N2CCOCC2)c1C#N` has a pIC50 of 7.07 (NFS-60; cell growth or viability; MTT; 72 h).
The pIC50 of `COCCC(=O)NCc1ccccc1` is reported as 3.90 (DH82; PGE2 release; inhibitor; ELISA; 24 h; LPS-stimulated).
`Cn1nnc2c(C(N)=O)ncn2c1=O` has a pIC50 of 4.30 (U-87 MG; cell growth or viability; trypan blue; 72 h).
`O=C(CCNNC(=O)c1ccncc1)NCc1ccccc1` has a pIC50 of under 3.70 (DH82; NO release; inhibitor; Griess; 24 h; LPS-stimulated).
`COc1cc2c3c(n(CCCN4CCOCC4)c(=O)c2cc1OC)-c1nc2c(cc1C3=O)OCO2` has a pIC50 of 6.43 (Raji; cell growth or viability; MTS; 72 h).
The pIC50 of `CC(C)c1ccccc1[C@@H]1CCCN1C1CC2(CCN(c3ccc(C(=O)NS(=O)(=O)c4ccc(NC[C@H]5CC[C@](C)(O)CC5)c([N+](=O)[O-])c4)c(Oc4cnc5[nH]ccc5c4)c3)CC2)C1` is reported as 8.19 (DOHH-2; cell growth or viability; ATP luminescence; 48 h).
For `COc1cc2c3c(n(CCCNC(C)C)c(=O)c2cc1OC)-c1nc2c(cc1C3=O)OCO2`, the pIC50 was 6.74 (Raji; cell growth or viability; MTS; 72 h).
For `C=CC(=O)Nc1cc(Nc2nccc(-c3cn(C)c4ccccc34)n2)c(OC)cc1N(C)CCN(C)C`, the pIC50 was 5.84 (PC-9; cell growth or viability; MTS; 72 h).
